Laboratory results taken from ChEMBL document CHEMBL1799971, “Bivalent dopamine D2 receptor ligands: synthesis and binding properties” (J Med Chem, 2011).
Activity calls are given as the source filed them. The rule behind the calls is not given here.

How the values were obtained:
D(4) dopamine receptor = biological target: T1, D(4) dopamine receptor (Homo sapiens, UniProt P21917); assay: Displacement of [3H]spiperone from human D4.4 receptor expressed in CHO cells; format: cell-based
T1 sequence (P21917 whole entry): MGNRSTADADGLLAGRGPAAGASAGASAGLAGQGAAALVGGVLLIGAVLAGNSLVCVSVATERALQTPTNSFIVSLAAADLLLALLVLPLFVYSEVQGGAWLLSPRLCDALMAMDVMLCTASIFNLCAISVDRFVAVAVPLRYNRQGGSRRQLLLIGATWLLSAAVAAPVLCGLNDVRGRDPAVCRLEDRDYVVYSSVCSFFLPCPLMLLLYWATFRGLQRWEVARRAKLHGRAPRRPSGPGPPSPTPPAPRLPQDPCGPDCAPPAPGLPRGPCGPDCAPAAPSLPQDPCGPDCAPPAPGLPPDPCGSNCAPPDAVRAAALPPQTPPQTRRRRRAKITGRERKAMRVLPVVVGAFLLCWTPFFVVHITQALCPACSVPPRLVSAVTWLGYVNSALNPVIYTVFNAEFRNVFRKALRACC

D(1A) dopamine receptor = D(1A) dopamine receptor (Sus scrofa, UniProt P50130); assay: Displacement of [3H]SCH23390 from D1 receptor from porcine cerebral cortex homogenates; format: tissue-based
Sequence of D(1A) dopamine receptor (P50130 whole entry): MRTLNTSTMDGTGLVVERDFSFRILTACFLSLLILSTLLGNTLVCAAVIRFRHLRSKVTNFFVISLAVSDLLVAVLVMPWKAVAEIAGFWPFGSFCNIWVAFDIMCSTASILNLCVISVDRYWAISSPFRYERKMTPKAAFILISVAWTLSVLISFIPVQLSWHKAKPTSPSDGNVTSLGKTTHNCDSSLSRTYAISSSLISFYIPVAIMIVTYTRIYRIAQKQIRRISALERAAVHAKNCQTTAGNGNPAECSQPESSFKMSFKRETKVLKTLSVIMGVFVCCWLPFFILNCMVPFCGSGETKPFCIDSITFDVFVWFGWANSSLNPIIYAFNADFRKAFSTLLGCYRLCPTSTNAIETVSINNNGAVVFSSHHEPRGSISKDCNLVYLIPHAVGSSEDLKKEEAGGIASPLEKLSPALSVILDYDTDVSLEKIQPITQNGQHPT
In short: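 Porcine cerebral cortex homogenate membranes at 40–60 μg/mL protein (Lowry, BSA standard). Competition curves were fitted to a sigmoid by nonlinear regression, with log EC50 and Hill coefficient as free parameters.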

D(3) dopamine receptor = D(3) dopamine receptor (Homo sapiens, UniProt P35462); assay: Displacement of [3H]spiperone from human D3 receptor expressed in CHO cells; format: cell-based
Sequence of D(3) dopamine receptor (P35462 whole entry): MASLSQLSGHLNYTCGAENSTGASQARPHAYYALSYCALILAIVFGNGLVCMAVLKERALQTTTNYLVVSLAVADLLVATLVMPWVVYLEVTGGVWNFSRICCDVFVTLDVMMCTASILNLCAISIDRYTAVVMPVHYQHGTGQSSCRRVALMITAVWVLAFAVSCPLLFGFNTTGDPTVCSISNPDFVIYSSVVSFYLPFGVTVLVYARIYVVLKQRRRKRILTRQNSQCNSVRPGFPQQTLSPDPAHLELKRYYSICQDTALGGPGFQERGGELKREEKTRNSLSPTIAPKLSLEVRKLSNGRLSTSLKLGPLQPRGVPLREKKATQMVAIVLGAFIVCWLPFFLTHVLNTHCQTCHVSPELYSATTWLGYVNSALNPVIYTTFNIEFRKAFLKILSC

D(2) dopamine receptor [1] = biological target: T2, D(2) dopamine receptor (Homo sapiens, UniProt P14416); assay: Displacement of [3H]spiperone from human D2short receptor expressed in CHO cells; format: cell-based
T2 sequence (P14416 whole entry): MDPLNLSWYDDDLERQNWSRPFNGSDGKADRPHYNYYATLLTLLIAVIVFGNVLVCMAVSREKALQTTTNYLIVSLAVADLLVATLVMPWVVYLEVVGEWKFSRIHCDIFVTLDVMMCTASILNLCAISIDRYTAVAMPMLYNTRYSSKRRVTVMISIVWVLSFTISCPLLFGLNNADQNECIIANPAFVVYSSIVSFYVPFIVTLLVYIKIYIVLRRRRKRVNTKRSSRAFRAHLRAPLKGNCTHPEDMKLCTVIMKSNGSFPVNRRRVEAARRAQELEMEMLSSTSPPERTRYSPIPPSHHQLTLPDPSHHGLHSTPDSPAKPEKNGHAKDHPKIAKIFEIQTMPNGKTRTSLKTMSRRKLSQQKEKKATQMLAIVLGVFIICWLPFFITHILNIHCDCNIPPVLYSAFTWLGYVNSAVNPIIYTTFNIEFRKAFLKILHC

D(2) dopamine receptor [2] = biological target: T2, D(2) dopamine receptor; assay: Displacement of [3H]spiperone from human D2long receptor expressed in CHO cells
Homo sapiens = species on record: Homo sapiens; assay: Selectivity ratio of Ki for human D4.4 receptor to Ki for human D3 receptor
D(2) dopamine receptor [3] = biological target: T2, D(2) dopamine receptor; assay: Displacement of [3H]spiperone from human D2short receptor expressed in CHO cells in presence of 100 mM sodium chloride; format: cell-based
In short: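 Buffer was 50 mM Tris, 1.0 mM EDTA, 5.0 mM MgCl2, 100 μg/mL bacitracin and 5 μg/mL soybean trypsin inhibitor, pH 7.4, plus NaCl at a final 100 mM. Curves were fitted by sigmoidal nonlinear regression with a free Hill coefficient.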

D(2) dopamine receptor [4] = biological target: T2, D(2) dopamine receptor; assay: Antagonist activity at human D2long receptor expressed in CHO10001 cells assessed as inhibition of agonist-stimulated [3H]thymidine incorporation into cells by mitogenesis assay; format: functional, cell-based
D(2) dopamine receptor [5] = biological target: T2, D(2) dopamine receptor; assay: Displacement of [3H]spiperone from human D2 receptor expressed in CHO cells assessed as dissociation half life; format: cell-based

Row | SMILES | Ki (D(4) dopamine receptor) [nM] | Ki (D(1A) dopamine receptor) [nM] | Ki (D(3) dopamine receptor) [nM] | Ki (D(2) dopamine receptor [1]) [nM] | Ki (D(2) dopamine receptor [2]) [nM] | Ratio Ki (Homo sapiens) | Ki (D(2) dopamine receptor [3]) [nM] | inhibition (D(2) dopamine receptor [4]) | T1/2 (D(2) dopamine receptor [5]) [h]
1 | COc1cc(CN2CCN(C)CC2)ccc1OCCCc1cn(CCCCCCCCn2cc(CCCOc3ccc(CN4CCN(c5ccccc5OC)CC4)cc3OC)nn2)nn1 | 12 | 980 |  |  |  |  |  |  | 
2 | CCOCCn1cc(COc2ccc(CN3CCN(c4ccccc4OC)CC3)cc2OC)nn1 | 8.4 | 3800 | 440 | 100 | 68 |  |  |  | 
3 | CCCCn1cc(CCCOc2ccc(CN3CCN(c4ccccc4OC)CC3)cc2OC)nn1 | 7.2 | 1500 |  |  |  | 80 | 35 | Active | 2
4 | CCOCCn1cc(CCCOc2ccc(CN3CCN(c4ccccc4OC)CC3)cc2OC)nn1 | 6.4 | 870 | 250 | 16 | 18 |  |  |  | 
5 | CCCCn1cc(COc2ccc(CN3CCN(c4ccccc4OC)CC3)cc2OC)nn1 | 3.3 | 2300 | 320 | 70 | 63 | 80 |  |  | 
6 | COc1cc(CN2CCN(c3ccccc3OC)CC2)ccc1OCCCCc1cn(CCCCCCCCCCn2cc(CCCCOc3ccc(CN4CCN(c5ccccc5OC)CC4)cc3OC)nn2)nn1 | 11 | 300 | 74 | 8.2 | 17 |  |  |  | 
7 | CCCCn1cc(CCCCOc2ccc(CN3CCN(c4ccccc4OC)CC3)cc2OC)nn1 | 13 | 2500 | 590 | 67 | 52 |  |  |  | 
8 | COc1cc(CN2CCN(c3ccccc3OC)CC2)ccc1OCCCc1cn(CCOCCOCCOCCn2cc(CCCOc3ccc(CN4CCN(c5ccccc5OC)CC4)cc3OC)nn2)nn1 | 19 | 270 | 72 | 6.2 | 4.8 |  |  |  | 
9 | COc1cc(CN2CCN(c3ccccc3OC)CC2)ccc1OCCCc1cn(CCCCCCCCn2cc(CCCOc3ccc(CN4CCN(C5CCCCC5)CC4)cc3OC)nn2)nn1 | 19 | 480 |  |  |  |  |  |  | 
10 | CCCc1cn(CCCCCCCCn2cc(CCCOc3ccc(CN4CCN(c5ccccc5OC)CC4)cc3OC)nn2)nn1 | 14 | 400 | 230 | 32 | 36 |  |  |  | 
11 | COc1cc(CN2CCN(c3ccccc3OC)CC2)ccc1OCCCc1cn(CCCCCCCCCCn2cc(CCCOc3ccc(CN4CCN(c5ccccc5OC)CC4)cc3OC)nn2)nn1 | 19 | 250 | 96 | 17 | 23 |  |  |  | 
12 | COc1cc(CN2CCN(c3ccccc3OC)CC2)ccc1OCCCc1cn(CCCCCCCCn2cc(CCCOc3ccc(CN4CCN(c5ccccc5OC)CC4)cc3OC)nn2)nn1 | 15 | 220 |  |  |  | 5 | 12 | Active | 2.17
13 | COc1cc(CN2CCN(c3ccccc3OC)CC2)ccc1OCc1cn(CCOCCOCCn2cc(COc3ccc(CN4CCN(c5ccccc5OC)CC4)cc3OC)nn2)nn1 | 6.8 | 390 | 36 | 3.4 | 3.3 |  |  |  | 
14 | COc1cc(CN2CCN(c3ccccc3OC)CC2)ccc1OCc1cn(CCCCCCCCn2cc(COc3ccc(CN4CCN(c5ccccc5OC)CC4)cc3OC)nn2)nn1 | 5.4 | 210 | 31 | 25 | 16 | 5 |  |  | 
15 | COc1cc(CN2CCN(c3ccccc3OC)CC2)ccc1OCCCc1cn(CCOCCOCCn2cc(CCCOc3ccc(CN4CCN(c5ccccc5OC)CC4)cc3OC)nn2)nn1 | 12 | 220 | 61 | 3.7 | 2.8 |  |  |  | 
